Laboratory results published in ChEMBL document CHEMBL1123603, “Synthesis of angiotensin II antagonists with variations in position 5” (J Med Chem, 1987).
Square brackets hold non-standard residues; d marks the D form. Peptide text beside a SMILES is read from it. * marks the point of attachment. Gly(cPent) = N[C@H](C(=O)O)C1CCCC1; Chg = N[C@H](C(=O)O)C1CCCCC1; Lac = C[C@H](O)C(=O)O; Glycolyl = O=C(CO)*; Sar = CNCC(=O)O

Assays:
Angiotensin II receptor = molecular target: T1, Angiotensin II receptor (Rattus norvegicus, UniProt P29089+P25095+P35351); test: Antagonistic effect against Angiotensin II receptor in zona glomerulosa; assay type: functional
T1 sequence (P29089 whole entry): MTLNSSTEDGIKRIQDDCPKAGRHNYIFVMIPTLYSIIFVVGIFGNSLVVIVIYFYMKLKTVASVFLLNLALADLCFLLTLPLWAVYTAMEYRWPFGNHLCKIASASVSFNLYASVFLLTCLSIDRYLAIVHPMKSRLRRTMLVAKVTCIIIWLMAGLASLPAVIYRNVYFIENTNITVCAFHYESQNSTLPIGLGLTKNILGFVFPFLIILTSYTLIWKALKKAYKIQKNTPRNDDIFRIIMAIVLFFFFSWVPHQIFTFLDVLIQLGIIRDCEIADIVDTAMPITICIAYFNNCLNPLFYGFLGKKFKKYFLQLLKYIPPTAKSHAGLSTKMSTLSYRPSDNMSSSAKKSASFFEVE
T1 sequence (P25095 whole entry): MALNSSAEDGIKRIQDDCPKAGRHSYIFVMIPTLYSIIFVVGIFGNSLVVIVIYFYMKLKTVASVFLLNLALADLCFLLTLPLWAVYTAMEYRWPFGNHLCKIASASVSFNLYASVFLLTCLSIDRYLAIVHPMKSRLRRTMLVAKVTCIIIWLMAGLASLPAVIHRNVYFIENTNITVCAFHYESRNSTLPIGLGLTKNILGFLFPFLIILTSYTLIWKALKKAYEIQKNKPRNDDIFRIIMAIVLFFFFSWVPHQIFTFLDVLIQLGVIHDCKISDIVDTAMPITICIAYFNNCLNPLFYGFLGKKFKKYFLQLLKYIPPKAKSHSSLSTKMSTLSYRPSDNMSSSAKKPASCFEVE
T1 sequence (P35351 whole entry): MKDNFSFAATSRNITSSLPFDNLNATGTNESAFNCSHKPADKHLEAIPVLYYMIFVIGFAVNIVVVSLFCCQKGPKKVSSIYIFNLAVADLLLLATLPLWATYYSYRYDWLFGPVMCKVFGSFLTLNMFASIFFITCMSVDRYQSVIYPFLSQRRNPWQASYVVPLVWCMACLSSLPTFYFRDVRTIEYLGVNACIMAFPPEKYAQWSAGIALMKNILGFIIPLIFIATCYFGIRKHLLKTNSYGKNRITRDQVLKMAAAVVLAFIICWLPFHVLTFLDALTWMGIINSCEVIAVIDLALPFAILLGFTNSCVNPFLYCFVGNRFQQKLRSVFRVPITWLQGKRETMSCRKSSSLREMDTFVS
In short: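 Dispersed zona glomerulosa cells from male CFY rats, 250–300 g. Capsules digested with collagenase 2 mg/mL and DNase 0.1 mg/mL, 2 × 25 min at 37 °C. Cells 3.0–3.5 × 10⁶/mL in Krebs–Ringer glucose buffer, 5 g/L albumin. Antagonists 2 × 10⁻¹²–2 × 10⁻⁶ M, alone or with 2 × 10⁻⁸ M AII, duplicate or triplicate. Aldosterone by RIA after CHCl3 extraction; pA2 values.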

Rattus norvegicus [1] = test: Tested in vivo on the angiotensin II induced rise of blood pressure after intravenous administration of 10 ug/kg in conscious rats; assay type: functional
In short: (§1)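 Conscious, free-moving rats, carotid artery linked to a pressure transducer 24 h after surgery. One analogue per rat, in 0.9% NaCl with 5 g/L BSA, given as a 10-s iv bolus into the jugular vein. Doses 1.25–20 μg/kg in random order, one every 20 min. Maximal blood pressure rise recorded; 6 rats; ANOVA with Dunnett's test.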

Rattus norvegicus [2] = test: Tested in vivo on the angiotensin II induced rise of blood pressure after intravenous administration of 1.25 ug/kg in conscious rats; assay type: functional; in short: as §1
Rattus norvegicus [3] = test: Tested in vivo on the angiotensin II induced rise of blood pressure after intravenous administration of 5 ug/kg in conscious rats; assay type: functional; in short: as §1
Rattus norvegicus [4] = test: Tested in vivo on the angiotensin II induced rise of blood pressure after intravenous administration of 2.5 ug/kg in conscious rats; assay type: functional; in short: as §1
[5] = molecular target: Angiotensin II receptor (Oryctolagus cuniculus); test: Antagonistic effect against Angiotensin II receptor in rabbit aortic strip
Rattus norvegicus [6] = test: Tested in vivo on the angiotensin II induced rise of blood pressure after intravenous administration of 20 ug/kg in conscious rats; assay type: functional; in short: as §1

SMILES: CNCC(=O)N[C@@H](CCCN=C(N)N)C(=O)N[C@H](C(=O)N[C@@H](Cc1ccc(O)cc1)C(=O)N[C@H](C(=O)N[C@@H](Cc1c[nH]cn1)C(=O)N1CCC[C@H]1C(=O)O[C@@H](C)C(=O)O)C1CCCC1)C(C)C (H-[Sar]RVY[Gly(cPent)]HP[Lac]-OH)
- pA2 (Angiotensin II receptor): 9.649
- Blood pressure (Rattus norvegicus [1]): 11.7 mmHg
- Blood pressure (Rattus norvegicus [2]): 5 mmHg
- Blood pressure (Rattus norvegicus [3]): 9.2 mmHg
- Blood pressure (Rattus norvegicus [4]): 10 mmHg
- pA2 [5]: 11.09
- Blood pressure (Rattus norvegicus [6]): 11.7 mmHg

SMILES: CC(C)[C@H](NC(=O)[C@H](CCCN=C(N)N)NC(=O)[C@H](C)O)C(=O)N[C@@H](Cc1ccc(O)cc1)C(=O)N[C@H](C(=O)N[C@@H](Cc1c[nH]cn1)C(=O)N1CCC[C@H]1C(=O)O[C@@H](C)C(=O)O)C1CCCC1 (H-[Lac]RVY[Gly(cPent)]HP[Lac]-OH)
- pA2 (Angiotensin II receptor): 8.392
- Blood pressure (Rattus norvegicus [1]): 10 mmHg
- Blood pressure (Rattus norvegicus [2]): 5.8 mmHg
- Blood pressure (Rattus norvegicus [3]): 5 mmHg
- Blood pressure (Rattus norvegicus [4]): 5 mmHg
- pA2 [5]: 8.52
- Blood pressure (Rattus norvegicus [6]): 15 mmHg

SMILES: CNCC(=O)N[C@@H](CCCN=C(N)N)C(=O)N[C@H](C(=O)N[C@@H](Cc1ccc(O)cc1)C(=O)N[C@H](C(=O)N[C@@H](Cc1c[nH]cn1)C(=O)N1CCC[C@H]1C(=O)N[C@@H](C)C(=O)O)C1CCCC1)C(C)C
- pA2 (Angiotensin II receptor): 9.933
- Blood pressure (Rattus norvegicus [1]): 17.5 mmHg
- Blood pressure (Rattus norvegicus [2]): 5.8 mmHg
- Blood pressure (Rattus norvegicus [3]): 10 mmHg
- Blood pressure (Rattus norvegicus [4]): 10 mmHg
- pA2 [5]: 9.42
- Blood pressure (Rattus norvegicus [6]): 14.2 mmHg

SMILES: CNCC(=O)N[C@@H](CCCN=C(N)N)C(=O)N[C@H](C(=O)N[C@@H](Cc1ccc(O)cc1)C(=O)N[C@H](C(=O)N[C@@H](Cc1c[nH]cn1)C(=O)N1CCC[C@H]1C(=O)N[C@@H](C)C(=O)O)C1CCCCC1)C(C)C
- pA2 (Angiotensin II receptor): 9.981
- Blood pressure (Rattus norvegicus [1]): 16.4 mmHg
- Blood pressure (Rattus norvegicus [2]): 10.29 mmHg
- Blood pressure (Rattus norvegicus [3]): 16.9 mmHg
- Blood pressure (Rattus norvegicus [4]): 17.9 mmHg
- pA2 [5]: 11.18

SMILES: CNCC(=O)N[C@@H](CCCN=C(N)N)C(=O)N[C@H](C(=O)N[C@@H](Cc1ccc(O)cc1)C(=O)N[C@H](C(=O)N[C@@H](Cc1c[nH]cn1)C(=O)N1CCC[C@H]1C(=O)O[C@@H](C)C(=O)O)C1CCCCC1)C(C)C (H-[Sar]RVY[Chg]HP[Lac]-OH)
- pA2 (Angiotensin II receptor): 10.39
- Blood pressure (Rattus norvegicus [1]): 8.6 mmHg
- Blood pressure (Rattus norvegicus [2]): 3.6 mmHg
- Blood pressure (Rattus norvegicus [3]): 12.1 mmHg
- Blood pressure (Rattus norvegicus [4]): 5.7 mmHg
- pA2 [5]: 11.29
- Blood pressure (Rattus norvegicus [6]): 8.3 mmHg

SMILES: CC(C)[C@H](NC(=O)[C@H](CCCN=C(N)N)NC(=O)CO)C(=O)N[C@@H](Cc1ccc(O)cc1)C(=O)N[C@H](C(=O)N[C@@H](Cc1c[nH]cn1)C(=O)N1CCC[C@H]1C(=O)O[C@@H](C)C(=O)O)C1CCCCC1 (Glycolyl-RVY[Chg]HP[Lac]-OH)
- pA2 (Angiotensin II receptor): 8.614
- Blood pressure (Rattus norvegicus [1]): 14.1 mmHg
- Blood pressure (Rattus norvegicus [2]): 6.7 mmHg
- Blood pressure (Rattus norvegicus [3]): 17.5 mmHg
- Blood pressure (Rattus norvegicus [4]): 7.5 mmHg
- pA2 [5]: 9.53
- Blood pressure (Rattus norvegicus [6]): 15.8 mmHg

SMILES: CC[C@H](C)[C@H](NC(=O)[C@H](Cc1ccc(O)cc1)NC(=O)[C@@H](NC(=O)[C@H](CCCN=C(N)N)NC(=O)[C@H](C)O)C(C)C)C(=O)N[C@@H](Cc1c[nH]cn1)C(=O)N1CCC[C@H]1C(=O)O[C@@H](C)C(=O)O
- pA2 (Angiotensin II receptor): 7.999
- Blood pressure (Rattus norvegicus [1]): 10 mmHg
- Blood pressure (Rattus norvegicus [2]): 4.2 mmHg
- Blood pressure (Rattus norvegicus [3]): 11.7 mmHg
- Blood pressure (Rattus norvegicus [4]): 5.8 mmHg
- pA2 [5]: 9.5
- Blood pressure (Rattus norvegicus [6]): 16.7 mmHg

SMILES: CNCC(=O)N[C@@H](CCCNC(=N)N)C(=O)N[C@H](C(=O)N[C@@H](Cc1ccc(O)cc1)C(=O)N[C@H](C(=O)N[C@@H](Cc1cnc[nH]1)C(=O)N1CCC[C@H]1C(=O)N[C@@H](C)C(=O)O)C(C)C)C(C)C [SARALASIN]
- Blood pressure (Rattus norvegicus [1]): 15 mmHg
- Blood pressure (Rattus norvegicus [2]): 7.9 mmHg
- Blood pressure (Rattus norvegicus [3]): 12.1 mmHg
- Blood pressure (Rattus norvegicus [4]): 9.3 mmHg
- Blood pressure (Rattus norvegicus [6]): 20 mmHg
